# According to ChEMBL document CHEMBL4513216, “Probing the Open Global Health Chemical Diversity Library for Multistage-Active Starting Points for Next-Generation Antimalarials” (ACS Infect Dis, 2020):
# Experiment: Toxicity liver stage against HepG2, at 10uM
# Assay type: cell-based
# Design: test concentration 10 uM, cell line HepG2-A16-CD81EGFP
# Conditions: human, HepG2-A16-CD81EGFP cells; read-out: INHIBITION
# Procedure, shortened: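 Uninfected HepG2-A16-CD81EGFP cells, 3 × 10^3 per well, 1536-well, plated on prespotted compound at 10 μM final, parasite-free screening media added to match infected plates; puromycin 10 μM positive, DMSO 0.5% negative; run in parallel with 48 h PbLuc assay at 37 °C, 5% CO2; viability by CellTiter-Glo luminescence, normalized to controls.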
row,Structure (SMILES),cytotoxicity at 10 µM
1,Cc1cccc(C(=O)NCCNS(=O)(=O)c2cccs2)c1C,-0.642%
2,Cc1nn(CC(=O)O)c2nccc(-c3ccc(F)cc3)c12,-4.17%
3,O=C(CCNC(=O)c1cccc(OC(F)F)c1)Nc1cccnc1,0.258%
4,CSCC(=O)NCc1cc(Br)ccc1OC(F)F,-8.22%
5,O=C(NCCNc1ncccn1)C1CC(=O)N(CC(F)(F)F)C1 (stereo unspecified),-9.02%
6,COC(=O)NCC(=O)NC1(C)CCc2ccccc2C1 (stereo unspecified),4.29%
7,Cc1cc(N(C)C)nc(N2CC(n3cccn3)C2)n1,-3.24%
8,OC1CCN(Cc2ccc(CNc3ncc(Cl)cc3F)cc2)CC1,9.96%
9,CCCc1cc(N2CCC(NC3CCC(O)CC3)CC2)nc(C)n1 (stereo unspecified),-4.35%
10,COC(=O)c1ccc(N2CCN(C(=O)C3CCC3)C(C)C2)cc1 (stereo unspecified),-4.18%
11,CN(C)C(C(=O)N1CCN(CCn2cccc2)CC1)c1cccc(F)c1 (stereo unspecified),-22.8%
12,O=C(c1cccc2c1OCO2)N1CCC(N2CCCC2)CC1,-2.35%
13,Cc1nc(COc2cccc(C#N)c2)no1,-0.513%
14,Nc1nccc(C2CCCN(CC3CC3)C2)n1 (stereo unspecified),0.631%
15,O=C(C1CCOC1)N1C[C@H]2CN(Cc3cccnc3)C(=O)[C@H]2C1 (stereo partly specified),-108%
16,c1cncc(CN(Cc2ccc(-n3ccnc3)cc2)CC2CCCO2)c1 (stereo unspecified),-0.242%
17,Cc1cnn(CCNCCCOc2ccccc2)c1,-11.8%
18,CC(=O)N1CCc2[nH]cnc2C1C1=CCCN(CCn2cccc2)C1 (stereo unspecified),0.375%
19,Cc1cc(NC(=O)NCCC(=O)N2CCCc3ccccc32)no1,-5.96%
20,Cc1nc(Nc2nnc(C)s2)cc(C2CCCN2c2ccncn2)n1 (stereo unspecified),-14.3%
21,CN(Cc1ccco1)C(=O)CN1CCCC1Cn1cccn1 (stereo unspecified),1.55%
22,Cc1ccc(Cc2cnc(C3CCNCC3)cn2)cc1,-31.2%
23,c1cc(CN2CCSC3(CCCCC3)C2)no1,0.807%

row,Structure (SMILES),cytotoxicity at 10 µM
1,CC(=O)N1CCCC(c2ccc(N3CCOCC3)cn2)C1 (stereo unspecified),-18.9%
2,O=C(NCCO)C1(Cc2cc(-c3ccc(F)cc3F)no2)CCOCC1,0.333%
3,CNC(=O)[C@H]1C[C@H]2OCC[C@H]2N(Cc2ccc(F)cc2)C1,3.42%
4,OCC1(Cc2ccc(F)cc2F)CCCN(Cc2ccncc2)C1 (stereo unspecified),-3.44%
5,Cc1cc(Nc2cnccn2)cc(C2CCCNC2)n1 (stereo unspecified),4.75%
6,COc1ccc(C)cc1CN(CC(N)=O)C(C)C,-0.846%
7,CC(C(=O)N1CCOCC1)N1CCN(Cc2nccn2C)CC1 (stereo unspecified),-1.71%
8,Cc1cccnc1CNc1cc(N2CCCC2CO)ncn1 (stereo unspecified),-10.3%
9,O=C(C1CCCC1)N1CC2(CCNC2)OCc2ccccc21 (stereo unspecified),8.9%
10,COc1cc(C)ccc1OCC(=O)NS(=O)(=O)c1ccc(Br)s1,-7.72%
11,O=C1CC(c2ccc(Cl)c(Cl)c2)c2c(n3ccsc3nc2=O)N1 (stereo unspecified),-0.839%
12,COCCN1C[C@@H]2CC[C@H]1CN(Cc1nc3ccccc3n1C)C2,-11.2%
13,c1coc(-c2nc(CNC3CCCNC3)no2)c1 (stereo unspecified),-25.2%
14,Cc1oc(-c2ccc(F)cc2)nc1CN1CCOCS1(=O)=O,4.57%
15,Cc1ccc(N(C)C2CCN(C(=O)c3n[nH]c4c3CCC4)CC2)nn1,8%
16,CCOc1ccc(CNC(=O)N(C)CC(C)(C)O)cc1C,4.3%
17,CC(C)CN1C[C@@H]2C(=O)NC3(CCN(C(=O)c4cccnc4)CC3)[C@@H]2C1,5.53%
18,CCN1CCN(C(=O)COCc2nc(-c3ccncc3)no2)CC1,-8.72%
19,COC[C@H]1CNC(=O)[C@@H]2CCN(Cc3cccc(C)n3)CC[C@H]12,16.7%
20,COc1ccccc1CC(=O)N1CCC(NCc2c[nH]nc2C)CC1,-13.5%
21,CNC(=O)NC(=O)CN(C)C(c1cccnc1)c1ccc(F)cc1F (stereo unspecified),5.3%
22,O=C(NCc1c(F)cccc1Cl)c1cc(CN2CCCC(O)C2)on1 (stereo unspecified),-44.9%
23,CCCc1nc(C(C)(C)NC(=O)C2CC(=O)N(CCOC)C2)no1 (stereo unspecified),-8.12%
